Among the data in ChEMBL document CHEMBL4138150, “Quinoline derivatives bearing pyrazole moiety: Synthesis and biological evaluation as possible antibacterial and antifungal agents” (2018) are zone of inhibition and MIC values, retold here.

≈ marks a conversion by molar mass, not a printed value.

Holding throughout (assay type): functional
Test [1] concerns Staphylococcus aureus. Kind of test: Antimicrobial activity against Staphylococcus aureus RCMB 010027 assessed as diameter of zone inhibition at 5 mg/ml after 24 hrs by agar well diffusion assay. The following applies: RCMB 010027, 24 h, read-out: DIZ. Put shortly:
(§1)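 Agar well diffusion: 100 µL of 1 x10^8 CFU/mL bacteria was spread on nutrient agar. 10 mm wells received 100 µL of compound at 5 mg/mL in DMSO, or ampicillin or gentamycin standards at 1 mg/mL. DMSO served as negative control. Plates were incubated 24 h at 37 °C. Inhibition zone diameter (mm) was measured as the mean of triplicates.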
Background: Agar diffusion results depend on both activity and mobility in agar.

Test [2] deals with Staphylococcus epidermidis. Nature of the test: Antimicrobial activity against Staphylococcus epidermidis RCMB 010024 assessed as diameter of zone inhibition at 5 mg/ml after 24 hrs by agar well diffusion assay. The following applies: RCMB 010024, 24 h, read-out: DIZ. The gist of the method: as §1
The subject of test [3] is Bacillus subtilis. Kind of test: Antimicrobial activity against Bacillus subtilis RCMB 010063 assessed as diameter of zone inhibition at 5 mg/ml after 24 hrs by agar well diffusion assay. To be noted: RCMB 010063, 24 h, read-out: DIZ. The gist of the method:
as §1

Test [4] deals with Proteus vulgaris. Nature of the test: Antimicrobial activity against Proteus vulgaris RCMB 010085 assessed as diameter of zone inhibition at 5 mg/ml after 24 hrs by agar well diffusion assay. To be noted: RCMB 010085, 24 h, read-out: DIZ. The gist of the method: as §1
Test [5] has as its system Klebsiella pneumoniae. Nature of the test: Antimicrobial activity against Klebsiella pneumoniae RCMB 010093 assessed as diameter of zone inhibition at 5 mg/ml after 24 hrs by agar well diffusion assay. The following applies: RCMB 010093, 24 h, read-out: DIZ. The gist of the method: as §1
Test [6] deals with Shigella flexneri. Nature of the test: Antimicrobial activity against Shigella flexneri RCMB 0100542 assessed as diameter of zone inhibition at 5 mg/ml after 24 hrs by agar well diffusion assay. To be noted: RCMB 0100542, 24 h, read-out: DIZ. The gist of the method: as §1
Test [7] deals with Aspergillus fumigatus. Nature of the test: Antimicrobial activity against Aspergillus fumigatus RCMB 02564 assessed as diameter of zone inhibition at 5 mg/ml after 72 hrs by agar well diffusion assay. The following applies: RCMB 02564, 72 h, read-out: DIZ. Put shortly:
(§2)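 Fungi (1 x10^6 CFU/mL, 100 µL) were spread on Sabouraud dextrose agar. 10 mm wells were loaded with 100 µL of test solution at 5 mg/mL in DMSO, or amphotericin B standard at 1 mg/mL. A DMSO negative control was included. Plates were incubated 72 h at 28 °C. Inhibition zone diameter (mm) was recorded as the average of triplicate runs.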

Test [8] deals with Aspergillus clavatus. Kind of test: Antimicrobial activity against Aspergillus clavatus RCMB 02593 assessed as diameter of zone inhibition at 5 mg/ml after 72 hrs by agar well diffusion assay. The following applies: RCMB 02593, 72 h, read-out: DIZ. Put shortly: as §2
Test [9] has as its system Candida albicans. Nature of the test: Antimicrobial activity against Candida albicans RCMB 05035 assessed as diameter of zone inhibition at 5 mg/ml after 72 hrs by agar well diffusion assay. To be noted: RCMB 05035, 72 h, read-out: DIZ. The gist of the method:
as §2

The test system of test [10] is Staphylococcus aureus. Nature of the test: Antimicrobial activity against Staphylococcus aureus RCMB 010027 after overnight incubation by macro-tube dilution technique. Put shortly:
(§3)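 Macro-tube twofold dilution following NCCLS guidance, run in nutrient broth. The first tube held 10 mg compound in 2.0 mL DMSO and was serially halved 1:1 into 1.0 mL broth through tube 14; tube 15 was the control. The inoculum was suspended to turbidity in 5.0 mL broth, 0.2 mL was diluted into 40 mL, and 1.0 mL was added per tube. Tubes were incubated overnight at 37 °C. MIC was the lowest concentration with no growth.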

Test [11] has as its system Staphylococcus epidermidis. Nature of the test: Antimicrobial activity against Staphylococcus epidermidis RCMB 010024 after overnight incubation by macro-tube dilution technique. Put shortly: as §3
In test [12] the test system is Bacillus subtilis. Nature of the test: Antimicrobial activity against Bacillus subtilis RCMB 010063 after overnight incubation by macro-tube dilution technique. The gist of the method:
as §3

Test [13] concerns Proteus vulgaris. Kind of test: Antimicrobial activity against Proteus vulgaris RCMB 010085 after overnight incubation by macro-tube dilution technique. The gist of the method:
as §3

Test [14] has as its system Klebsiella pneumoniae. Nature of the test: Antimicrobial activity against Klebsiella pneumoniae RCMB 010093 after overnight incubation by macro-tube dilution technique. Put shortly: as §3
For test [15], the system named is Shigella flexneri. Kind of test: Antimicrobial activity against Shigella flexneri RCMB 0100542 after overnight incubation by macro-tube dilution technique. The gist of the method: as §3
Test [16] relates to Aspergillus fumigatus. Nature of the test: Antimicrobial activity against Aspergillus fumigatus RCMB 02564 after 72 hrs by macro-tube dilution technique. To be noted: RCMB 02564, 72 h. The gist of the method: (§4)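 Twofold macro-tube dilution following NCCLS guidance, run in malt extract broth. 10 mg compound in 2.0 mL DMSO in tube 1 was serially diluted 1:1 through tube 14 into 1.0 mL broth; tube 15 was the control. Culture was suspended to turbidity in 5.0 mL broth, 0.2 mL was diluted into 40 mL, and 1.0 mL was added per tube. Incubation was 72 h at 30 °C. MIC was the lowest concentration with no growth.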

Test [17] concerns Aspergillus clavatus. Kind of test: Antimicrobial activity against Aspergillus clavatus RCMB 02593 after 72 hrs by macro-tube dilution technique. To be noted: RCMB 02593, 72 h. Put shortly:
as §4

The subject of test [18] is Candida albicans. Nature of the test: Antimicrobial activity against Candida albicans RCMB 05035 after 72 hrs by macro-tube dilution technique. The following applies: RCMB 05035, 72 h. The gist of the method: as §4

What is called MIC is the lowest concentration that inhibits growth of the organism. Higher therefore signals a need for much substance. Turning to `C(=N\Nc1ccc2ccccc2n1)/c1cn(-c2ccccc2)nc1-c1ccccc1`, the zone of inhibition at 5000 µg/mL in test [1] stood at 22.2 mm; in test [2], 23.4 mm; in test [3], 23.2 mm; in test [4] it was 20.2 mm; in [5], 21.2 mm; in [6], 20.1 mm. For the same compound, the zone of inhibition at 5000 µg/mL in [7] was 17.5 mm; in test [8] it was 18.4 mm; in test [9], 19.6 mm. In addition, the MIC came to 3.9 µg/mL (≈ 10 µM) in [10]; 3.9 µg/mL (≈ 10 µM) in test [11]; 1.97 µg/mL (≈ 5.06 µM) in test [12]; 7.81 µg/mL (≈ 20.1 µM) in [13]; 3.9 µg/mL (≈ 10 µM) in test [14]; 7.81 µg/mL (≈ 20.1 µM) in [15]. Also, the MIC in [16] stood at 7.81 µg/mL (≈ 20.1 µM); in [17] it was 15.6 µg/mL (≈ 40.1 µM); in test [18], 7.81 µg/mL (≈ 20.1 µM).

For `Cc1nn(-c2ccc3ccccc3n2)c(N)c1C#N`, the zone of inhibition at 5000 µg/mL in test [1] came out at 19.2 mm; in test [2], 20.6 mm; in test [3], 20.9 mm; in test [4] it was 11.6 mm; in [5] it was 15.7 mm; in test [6] it was 15.9 mm. Besides, the values for the zone of inhibition at 5000 µg/mL in [7], in [8] and in [9] were 16.8 mm, 18.3 mm and 20.4 mm, respectively. Besides, the MIC came to 3.9 µg/mL (≈ 15.6 µM) in test [10]; 0.98 µg/mL (≈ 3.93 µM) in [11]; 0.98 µg/mL (≈ 3.93 µM) in test [12]; 500 µg/mL (≈ 2010 µM) in test [13]; 31.2 µg/mL (≈ 125 µM) in test [14]; 31.2 µg/mL (≈ 125 µM) in [15]. Also, the results for the MIC in test [16], in test [17] and in test [18] were 15.6 µg/mL (≈ 62.7 µM), 7.8 µg/mL (≈ 31.3 µM) and 1.95 µg/mL (≈ 7.82 µM), respectively.

With `COc1ccc(C2=NNC(c3ccc(Oc4ccc5ccccc5n4)cc3)C2)cc1` (centres undefined), the zone of inhibition at 5000 µg/mL in test [1] was 16.2 mm; in test [2], 18.6 mm; in [3], 19.4 mm; in test [4] it was 16.2 mm; in test [5], 0 mm; in test [6], 15.4 mm. The results for the zone of inhibition at 5000 µg/mL in test [7], in [8] and in test [9] were 15.6 mm, 12.8 mm and 11.6 mm, respectively.

In the case of `CSc1nn(-c2ccc3ccccc3n2)c(N)c1C#N`, the zone of inhibition at 5000 µg/mL is 18.9 mm in test [1]; 16.2 mm in test [2]; 19.8 mm in test [3]; 12.3 mm in [4]; 15.3 mm in [5]; 16.2 mm in test [6]. Also, the zone of inhibition at 5000 µg/mL in test [7] was found to be 15.7 mm; in test [8], 15.9 mm; in [9] it was 16.8 mm.

For `COc1ccc(C2CC(c3ccc(Oc4ccc5ccccc5n4)cc3)=NN2)cc1` (centres undefined), the zone of inhibition at 5000 µg/mL in test [1] was 13.1 mm; in test [2], 14.6 mm; in test [3], 13.7 mm; in [4], 14.3 mm; in test [5], 16.2 mm; in test [6], 14.3 mm. Besides, the zone of inhibition at 5000 µg/mL in test [7] is 13.5 mm; in test [8], 14.2 mm; in test [9], 12.1 mm.

On to `N#Cc1c(-c2cccc(Cl)c2)nn(-c2ccc3ccccc3n2)c1N`, for which the zone of inhibition at 5000 µg/mL was 10.3 mm in [1]; 11.6 mm in test [2]; 13.3 mm in [3]; 0 mm in [4]; 0 mm in test [5]; 0 mm in test [6]. Moreover, the values for the zone of inhibition at 5000 µg/mL in test [7], in test [8] and in [9] were 12.3 mm, 13.2 mm and 15.2 mm, respectively.

`CCOC(=O)c1c(C)nn(-c2ccc3ccccc3n2)c1N`: the zone of inhibition at 5000 µg/mL in [1] was found to be 20.3 mm; in [2], 17.3 mm; in [3] it was 20.2 mm; in [4] it was 13.6 mm; in test [5], 15.9 mm; in test [6], 16.8 mm. The zone of inhibition at 5000 µg/mL in [7] was determined as 16.3 mm; in [8], 18.6 mm; in test [9] it was 19.8 mm. The minimum inhibitory concentration (MIC) was 1.95 µg/mL (≈ 6.58 µM) in test [10]; 15.6 µg/mL (≈ 52.7 µM) in test [11]; 1.95 µg/mL (≈ 6.58 µM) in [12]; 125 µg/mL (≈ 422 µM) in test [13]; 31.2 µg/mL (≈ 105 µM) in test [14]; 15.6 µg/mL (≈ 52.7 µM) in [15]. Further, the results for the MIC in test [16], in test [17] and in test [18] were 31.2 µg/mL (≈ 105 µM), 3.9 µg/mL (≈ 13.2 µM) and 1.95 µg/mL (≈ 6.58 µM), respectively.

As for `COc1ccc(C(=O)/C=C/c2ccc(Oc3ccc4ccccc4n3)cc2)cc1`, the zone of inhibition at 5000 µg/mL in [1] is 8.7 mm; in [2], 10.6 mm; in test [3] it was 0 mm; in test [4], 0 mm; in test [5], 7.2 mm; in test [6] it was 0 mm. Besides, the zone of inhibition at 5000 µg/mL in [7] was 10.7 mm; in [8], 11.5 mm; in test [9], 0 mm.

Consider `Clc1ccccc1C1CC(c2ccc(Oc3ccc4ccccc4n3)cc2)=NN1c1ccccc1` (centres undefined), for which the zone of inhibition at 5000 µg/mL in [1] was determined as 14.8 mm; in test [2] it was 0 mm; in test [3], 16.4 mm; in [4], 12.4 mm; in [5], 13.3 mm; in test [6], 0 mm. Besides, the figures for the zone of inhibition at 5000 µg/mL in test [7], in [8] and in test [9] were 12.3 mm, 0 mm and 9.3 mm, respectively.

Regarding `CCOC(=O)c1c(SC)nn(-c2ccc3ccccc3n2)c1N`, the zone of inhibition at 5000 µg/mL in test [1] came to 15.8 mm; in [2] it was 17.8 mm; in [3], 19.8 mm; in test [4] it was 0 mm; in [5], 0 mm; in test [6], 0 mm. Besides, the zone of inhibition at 5000 µg/mL in test [7] amounted to 18.7 mm; in test [8], 19.3 mm; in test [9], 20.3 mm. The MIC in test [16] amounted to 7.81 µg/mL (≈ 23.8 µM); in test [17], 7.81 µg/mL (≈ 23.8 µM); in [18] it was 1.95 µg/mL (≈ 5.94 µM).

With `COc1ccc(C2=NN(c3ccccc3)C(c3ccc(Oc4ccc5ccccc5n4)cc3)C2)cc1` (centres undefined), the zone of inhibition at 5000 µg/mL was determined as 12.1 mm in test [1]; 13.1 mm in [2]; 0 mm in [3]; 13.5 mm in test [4]; 15.9 mm in test [5]; 14.4 mm in [6]. For the same compound, the zone of inhibition at 5000 µg/mL in [7] was determined as 16.2 mm; in test [8], 14.5 mm; in test [9], 11.6 mm.
